The values that follow come from publication PMC3243070 (European Journal of Medicinal Chemistry, 2011).

The target of assay [1] is T1, bovine folate binding protein (FBP) (Bos taurus, UniProt P02702). Conditions: SPR, earlier study; cited from earlier work. In general terms: SPR reads the build-up and loss of mass on a sensor chip optically.
Assay [2] has as its target T1, bovine folate binding protein (FBP). The essentials:
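Bovine milk FBP amide-coupled to a CM5 chip (9.5 ng/mm2). Ligands injected in HBS-EP at 30 µL/min (monovalent) or 50 µL/min (dendrimer conjugates). Chip regenerated with 10 mM glycine-HCl pH 2.5. Reference channel subtracted. kon and koff from Langmuir fits, with mass-transport effects checked. KD = koff/kon, averaged over ≥3 measurement sets per concentration with χ2 < 5.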

The next assay addresses kidney FAR. Conditions: cited from earlier work.

T1 sequence (P02702 20-241): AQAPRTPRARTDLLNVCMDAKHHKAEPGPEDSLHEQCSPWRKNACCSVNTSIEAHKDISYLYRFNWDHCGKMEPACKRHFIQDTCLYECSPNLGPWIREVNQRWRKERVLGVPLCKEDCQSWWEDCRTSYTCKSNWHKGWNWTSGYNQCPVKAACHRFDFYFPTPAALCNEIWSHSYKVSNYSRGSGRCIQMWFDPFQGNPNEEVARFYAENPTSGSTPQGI

As for `Nc1nc2ncc(CNc3ccc(C(=O)N[C@@H](CCC(=O)O)C(=O)O)cc3)nc2c(=O)[nH]1` [FA, folic acid], the dissociation constant Kd (in general, the concentration at which binding is half-saturated) in assay [1] is 5000 nM. In addition, in assay [2], the koff – broadly, a measure of how fast the partners let go of each other – stood at 0.012 s⁻¹ and the on-rate (kon) – broadly, the second-order rate constant of association – is 1100 M⁻¹ s⁻¹. For the same molecule, the Kd at kidney FAR was around 1 nM.

Turning to `CN(Cc1cnc2nc(N)nc(N)c2n1)c1ccc(C(=O)N[C@@H](CCC(=O)O)C(=O)O)cc1` [MTX, methotrexate], the “affinity lower than that of FA” value in assay [2] (from the SPR KD values) is on record as “≈ 2 fold”. Also, the equilibrium dissociation constant (Kd) on kidney FAR is 20 to 100 nM.
